Test results reported in article PMC6215875 (Cancer Science, 2018).
Read-outs that look alike come from different tables or passages of the source.

Assays:
KIT mutants [1] = type: cell-based; conditions: 1 μmol/L; for suppression of KIT activation (phosphorylation): COS-1, 4 double mutations (∆557-558 with V654A, T670I, D820G or N822K); for suppression of KIT phosphorylation: COS-1, single mutations in exons 13, 14, and 17, 30 minutes
GIST48 cells = test: Cell cycle analysis, GIST48; type: cell-based; conditions: GIST48, 1 μmol/L
In short: (§1)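 Test compound added at the doses stated, and cells harvested over a time course. Cells washed twice in PBS, fixed overnight in cold 70% ethanol, and pelleted at 5000 g for 5 min. Pellets incubated with 0.2 mg/mL RNase A for 1 h, then stained with 20 μg/mL propidium iodide at room temperature. DNA content read by flow cytometry. Mean ± SE of triplicate experiments.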

KIT mutants [2] = target: KIT mutants (Homo sapiens, UniProt P10721, D816V); conditions: COS-1, D816V in exon 17; cited from earlier work
KIT mutants (Homo sapiens, UniProt P10721, D816V), sequence (P10721 26-976 D816V): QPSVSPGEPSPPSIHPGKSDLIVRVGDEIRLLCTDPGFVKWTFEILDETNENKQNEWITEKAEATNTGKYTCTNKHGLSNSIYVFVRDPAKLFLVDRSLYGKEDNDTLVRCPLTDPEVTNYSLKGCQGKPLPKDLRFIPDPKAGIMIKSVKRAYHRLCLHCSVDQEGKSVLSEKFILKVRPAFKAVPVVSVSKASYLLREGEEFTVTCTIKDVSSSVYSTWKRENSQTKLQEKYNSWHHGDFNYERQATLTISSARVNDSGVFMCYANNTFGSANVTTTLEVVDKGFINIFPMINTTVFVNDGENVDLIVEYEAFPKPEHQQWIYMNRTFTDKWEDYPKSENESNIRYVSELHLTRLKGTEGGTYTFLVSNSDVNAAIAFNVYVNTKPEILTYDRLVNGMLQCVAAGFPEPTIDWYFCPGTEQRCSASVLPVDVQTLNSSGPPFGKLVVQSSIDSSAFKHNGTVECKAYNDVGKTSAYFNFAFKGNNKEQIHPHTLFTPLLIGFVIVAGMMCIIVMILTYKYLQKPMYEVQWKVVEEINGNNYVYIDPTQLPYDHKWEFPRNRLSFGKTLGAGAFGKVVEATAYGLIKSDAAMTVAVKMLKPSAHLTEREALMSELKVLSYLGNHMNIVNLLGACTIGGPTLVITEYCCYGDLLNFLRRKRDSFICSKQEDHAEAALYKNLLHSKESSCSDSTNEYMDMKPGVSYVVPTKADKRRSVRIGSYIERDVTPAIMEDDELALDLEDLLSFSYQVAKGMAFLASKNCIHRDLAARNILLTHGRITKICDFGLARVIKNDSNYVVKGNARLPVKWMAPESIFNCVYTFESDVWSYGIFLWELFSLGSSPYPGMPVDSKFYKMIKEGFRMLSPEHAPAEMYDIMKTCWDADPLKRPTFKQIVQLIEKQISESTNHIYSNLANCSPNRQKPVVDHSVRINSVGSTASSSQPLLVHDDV

advanced GIST = conditions: cited from earlier work; for median PFS: advanced GIST patients
GIST-T1 cells = test: Cell proliferation assay, GIST-T1; type: cell-based; conditions: imatinib-sensitive GIST-T1, Figure S2A
In short: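 GIST-T1 cells were grown in RPMI-1640 with 10% FBS at 37°C, 5% CO₂. 4 × 10⁴ cells were exposed to a range of test compound doses for 120 h. They were then stained with methylene blue for 1 h, and absorbance was read at […].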

GIST430 cells = test: Cell cycle analysis, GIST430; type: cell-based; conditions: BPR1J373 at 10 nmol/L, 100 nmol/L, and 1 μmol/L
In short: as §1

GIST430 xenograft = GIST430 xenograft in NOD-SCID mice; type: in vivo; conditions: for KIT and KIT phosphorylation in tumors compared with controls: GIST430 xenograft tumors after treatment, Figure 6B
In short: (§2)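 Male NOD-SCID mice (6–8 weeks, SPF) received GIST430 cells (2 × 10⁷/mouse) s.c. At 50–100 mm³, vehicle or test compound in 20% (2-hydroxypropyl)-β-cyclodextrin was given orally on days 1–5 weekly for 2 weeks. Controls n=5, treated groups n=6. Tumor volume (length × width² × π/6) and body weight were recorded three times weekly up to 16 days. Comparison: Wilcoxon rank sum.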

[3] = Body weight and survival of GIST430 xenograft mice; type: in vivo; conditions: regorafenib 30 mg/kg; for body weight (mean ± SE): oral, 2 weeks, BPR1J373 50 mg/kg, sunitinib 40 mg/kg
In short: as §2

| SMILES | suppression of KIT activation (phosphorylation) (KIT mutants [1]) | suppression of KIT phosphorylation (KIT mutants [1]) | cell cycle change (GIST48 cells) | suppression of KIT phosphorylation (KIT mutants [2]) | disease control rate (advanced GIST; advanced GIST, initial phase II study) [%] | antiproliferative effect (GIST-T1 cells) | cell cycle change (GIST430 cells) | KIT and KIT phosphorylation in tumors compared with controls (GIST430 xenograft) | body weight (mean ± SE) [3] [g] | mice that died before completion of the experiment ([3]; 6 mice, died at day 14) | median PFS (advanced GIST; third-line treatment, phase III) [months] | antitumor effect vs control, P (Wilcoxon rank sum test) (GIST430 xenograft; oral, day 1 to day 5 per week for 2 weeks, BPR1J373 50 mg/kg, sunitinib 40 mg/kg) | median PFS (advanced GIST; second-line treatment) [months] |
| --- | --- | --- | --- | --- | --- | --- | --- | --- | --- | --- | --- | --- | --- |
| Cc1ccc(NC(=O)c2ccc(CN3CCN(C)CC3)cc2)cc1Nc1nccc(-c2cccnc2)n1 [Imatinib] | variable effects | differentially suppressed | Neither 1 μmol/L imatinib nor nilotinib induced S or G2/M arrest | resistant | 81.6 |  |  |  |  |  |  |  |  |
| Cc1cn(-c2cc(NC(=O)c3ccc(C)c(Nc4nccc(-c5cccnc5)n4)c3)cc(C(F)(F)F)c2)cn1 [Nilotinib] | variable effects | differentially suppressed | Neither 1 μmol/L imatinib nor nilotinib induced S or G2/M arrest | resistant |  | best antiproliferative effects |  |  |  |  |  |  |  |
| CNC(=O)c1cc(Oc2ccc(NC(=O)Nc3ccc(Cl)c(C(F)(F)F)c3)c(F)c2)ccn1 [Regorafenib] | variable effects | differentially suppressed | only a mild increase in subG1 and a mild decrease in S and G2/M proportions |  |  |  | did not induce significant cell cycle changes | decreased expression levels of KIT and KIT phosphorylation | 28.82 ± 0.52 | 1 | 4.8 |  |  |
| CCN(CC)CCNC(=O)c1c(C)[nH]c(/C=C2\C(=O)Nc3ccc(F)cc32)c1C [Sunitinib] | variable effects | differentially suppressed |  | resistant |  | best antiproliferative effects |  | decreased expression levels of KIT and KIT phosphorylation | 29.1 ± 1.04 |  |  | 0.03 | 6.8 |
